# Measured values as given in ChEMBL document CHEMBL1139389, “Discovery of the Poly(ADP-ribose) polymerase (PARP) inhibitor 2-[(R)-2-methylpyrrolidin-2-yl]-1H-benzimidazole-4-carboxamide (ABT-888) for the treatment of cancer” (J Med Chem, 2009).
# Key:
# [1] = Oral bioavailability in CD1 mouse at 10 mg/kg; type: ADME, organism-based; conditions: in vivo
# Outline: (§1)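 Mouse PK: oral dose 10 mg/kg in 2.5% EtOH, 1 drop Tween-80, 25% PEG400 in PBS; iv dose 3 mg/kg in 2.5% EtOH, 5% DMSO, 1 drop Tween-80, 25% PEG400 in PBS. Oral bioavailability, iv half-life, oral AUC and Cmax derived from plasma profiles.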
# [2] = Half life in CD1 mouse at 3 mg/kg, iv; type: ADME, organism-based; design: dose 3 mg/kg, route intravenous; conditions: in vivo; outline: as §1
# [3] = AUC in CD1 mouse at 10 mg/kg, po; type: ADME, organism-based; design: dose 10 mg/kg, route oral; conditions: plasma; outline: as §1
# [4] = Cmax in CD1 mouse at 10 mg/kg, po; type: ADME, organism-based; design: dose 10 mg/kg, route oral; conditions: in vivo; outline: as §1
# [5] = target: Poly [ADP-ribose] polymerase 2 (Homo sapiens, UniProt Q9UGN5); test: Inhibition of human recombinant PARP2
# Chain of Poly [ADP-ribose] polymerase 2 (Q9UGN5 whole entry): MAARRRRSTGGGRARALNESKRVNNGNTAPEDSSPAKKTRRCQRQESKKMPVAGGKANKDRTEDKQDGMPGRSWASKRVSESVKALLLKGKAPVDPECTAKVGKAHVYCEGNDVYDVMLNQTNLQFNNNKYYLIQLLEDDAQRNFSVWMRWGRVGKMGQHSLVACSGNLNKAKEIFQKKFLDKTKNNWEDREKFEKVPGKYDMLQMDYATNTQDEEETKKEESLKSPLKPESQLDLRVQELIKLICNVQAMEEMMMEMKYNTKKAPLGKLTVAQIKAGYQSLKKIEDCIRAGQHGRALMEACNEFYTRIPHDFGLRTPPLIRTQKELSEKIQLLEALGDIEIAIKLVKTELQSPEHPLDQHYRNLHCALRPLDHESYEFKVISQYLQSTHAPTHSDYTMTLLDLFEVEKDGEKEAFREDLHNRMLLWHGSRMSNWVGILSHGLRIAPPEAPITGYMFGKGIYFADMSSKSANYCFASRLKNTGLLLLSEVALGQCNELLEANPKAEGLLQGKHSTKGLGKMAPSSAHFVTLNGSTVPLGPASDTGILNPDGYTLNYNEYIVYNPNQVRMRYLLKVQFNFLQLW
Compound,bioavailability [1],half-life [2],AUC [3],Cmax [4],Ki [5]
CC1(c2nc3c(C(N)=O)cccc3[nH]2)CCCCN1 (stereo not given),93%,1.5 h,1500 ng·h/mL,500 ng/mL,–
CC1(c2nc3c(C(N)=O)cccc3[nH]2)CCNC1 (stereo not given),–,–,–,–,2 nM
